The values below come from ChEMBL document CHEMBL4371014, “Novel Allosteric Ligands of γ-Aminobutyric Acid Transporter 1 (GAT1) by MS Based Screening of Pseudostatic Hydrazone Libraries” (J Med Chem, 2018).

Structures are written as SMILES.

Assay [1] addresses T1, Sodium- and chloride-dependent GABA transporter 1 (Mus musculus, UniProt P31648). In words: Inhibition of NO711 binding to mouse GAT1 expressed in HEK293 cell membranes assessed as residual binding preincubated for 4 hrs followed by NO711 addition and measured after 40 mins by LC-ESI-MS/MS analysis. The gist of the method: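 Pseudostatic hydrazone libraries were generated with mouse GAT1 present. Each held eight aldehydes (1.0 µM each) plus hydrazine (200 µM), incubated 4 h. NO711 marker was added directly for a further 40 min. Bound marker was released and quantified by LC-ESI-MS/MS as % remaining specific binding, four replicates (means±SD).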

Assay [2] concerns the target T1, Sodium- and chloride-dependent GABA transporter 1. In words: Inhibition of mouse GAT1 expressed in HEK293 cells assessed as reduction in [3H]GABA uptake preincubated for 25 mins followed by [3H]GABA addition and measured after 4 mins by liquid scintillation counting method. Format: cell-based.
A further assay deals with T2, GABA transporter 4 (Mus musculus, UniProt P31650).
T2 sequence (P31650 whole entry): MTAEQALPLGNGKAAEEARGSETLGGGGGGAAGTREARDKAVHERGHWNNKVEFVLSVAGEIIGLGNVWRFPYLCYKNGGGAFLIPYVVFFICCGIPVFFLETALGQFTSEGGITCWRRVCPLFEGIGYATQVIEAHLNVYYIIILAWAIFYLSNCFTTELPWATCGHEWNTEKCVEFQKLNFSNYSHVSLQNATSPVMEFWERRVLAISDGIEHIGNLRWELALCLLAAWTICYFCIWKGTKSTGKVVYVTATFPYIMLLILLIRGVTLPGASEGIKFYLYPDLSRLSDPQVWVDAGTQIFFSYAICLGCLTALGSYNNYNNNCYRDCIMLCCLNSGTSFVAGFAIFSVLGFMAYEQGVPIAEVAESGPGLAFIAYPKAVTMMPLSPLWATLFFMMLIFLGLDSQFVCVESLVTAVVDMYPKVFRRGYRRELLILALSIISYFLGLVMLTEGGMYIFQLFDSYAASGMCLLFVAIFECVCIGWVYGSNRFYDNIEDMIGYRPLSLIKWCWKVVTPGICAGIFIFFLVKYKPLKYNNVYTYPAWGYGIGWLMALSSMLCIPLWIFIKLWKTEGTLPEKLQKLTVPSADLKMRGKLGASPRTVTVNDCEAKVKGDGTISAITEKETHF
In words: Inhibition of mouse GAT4 expressed in HEK293 cells assessed as reduction in [3H]GABA uptake preincubated for 25 mins followed by [3H]GABA addition and measured after 4 mins by liquid scintillation counting method. Format: cell-based.

Assay [3] concerns the target T3, Sodium- and chloride-dependent GABA transporter 1 (Homo sapiens, UniProt P30531). In words: Inhibition of NO711 binding to human GAT1 expressed in COS cell membranes by LC-ESI-MS/MS analysis.
The target in assay [4] is T3, Sodium- and chloride-dependent GABA transporter 1. In words: Inhibition of NO711 binding to human GAT1 expressed in COS cell membranes preincubated for 25 mins by LC-ESI-MS/MS analysis.

T3 sequence (P30531 whole entry): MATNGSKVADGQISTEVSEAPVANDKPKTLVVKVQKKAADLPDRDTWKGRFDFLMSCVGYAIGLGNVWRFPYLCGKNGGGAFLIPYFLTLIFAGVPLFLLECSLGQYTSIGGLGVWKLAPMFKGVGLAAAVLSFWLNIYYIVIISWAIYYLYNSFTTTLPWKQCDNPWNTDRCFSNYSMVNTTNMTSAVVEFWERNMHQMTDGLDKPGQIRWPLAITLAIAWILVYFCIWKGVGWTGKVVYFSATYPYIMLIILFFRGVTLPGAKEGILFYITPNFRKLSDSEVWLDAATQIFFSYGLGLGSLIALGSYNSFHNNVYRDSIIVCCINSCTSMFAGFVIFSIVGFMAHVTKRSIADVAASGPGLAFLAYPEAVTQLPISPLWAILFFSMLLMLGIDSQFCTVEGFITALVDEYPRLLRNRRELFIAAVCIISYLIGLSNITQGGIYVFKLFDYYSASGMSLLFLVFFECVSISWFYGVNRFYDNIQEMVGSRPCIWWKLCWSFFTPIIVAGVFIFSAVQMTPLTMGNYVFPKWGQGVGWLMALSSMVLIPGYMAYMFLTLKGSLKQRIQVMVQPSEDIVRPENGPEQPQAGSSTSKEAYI

On to `O=C(O)[C@H]1CNC[C@@H](CCN/N=C/c2ccc(-c3ccc(C(F)(F)F)cc3Cl)o2)C1` (racemic), for which the Ki in assay [1] was 0.617 µM. Further, the IC50 in assay [2] is 44.7 µM; at GABA transporter 4 it was 41.7 µM; in assay [3], 26.9 to 170 µM; in assay [4] it was 30.9 to 135 µM.
As for `O=C(O)[C@H]1CNC[C@@H](CN/N=C/c2ccc(-c3cccc(C(F)(F)F)c3)o2)C1` (racemic), the Ki in assay [1] is 0.708 µM.
Regarding `O=C(O)[C@H]1CNC[C@@H](CN/N=C/c2ccc(-c3ccc(Cl)cc3[N+](=O)[O-])o2)C1` (racemic), the Ki in assay [1] was 1.48 µM.
On to `O=C(O)[C@H]1CNC[C@@H](CN/N=C/c2ccc(-c3ccccc3C(F)(F)F)o2)C1` (racemic), for which, in assay [1], the inhibition constant Ki is 2.29 µM.
The same measure, in the same setting: under `O=C(O)[C@H]1CNC[C@@H](CN/N=C/c2cccc(Oc3ccccc3)c2)C1` (racemic) stands 0.955 µM; under `O=C(O)[C@H]1CNC[C@@H](CN/N=C/c2ccc(-c3ccccc3Br)o2)C1` (racemic), 1.45 µM.
Consider `O=C(O)[C@H]1CNC[C@@H](CN/N=C/c2cnc(-c3ccc4ccccc4c3)nc2)C1` (racemic), for which, in assay [1], the inhibition constant (Ki) is 0.933 µM.
`O=C(O)[C@H]1CNC[C@@H](CN/N=C/c2ccc(-c3cccc4ccccc34)o2)C1` (racemic): the inhibition constant Ki in assay [1] is 0.214 µM. For the same molecule, the IC50 in assay [2] was 22.9 µM; on GABA transporter 4 it was 75.9 µM; in assay [3] it was 26.9 to 170 µM; in assay [4], 42.7 µM.
The corresponding values for `O=C(O)[C@H]1CNC[C@@H](CCN/N=C/c2ccc(-c3ccc(Cl)cc3Cl)o2)C1` (racemic) are 0.479 µM, 35.5 µM, 15.1 µM, 26.9 to 170 µM and 30.9 to 135 µM.
Turning to `O=C(O)[C@H]1CNC[C@@H](CN/N=C/c2ccc(-c3cc(C(F)(F)F)cc(C(F)(F)F)c3)o2)C1` (racemic), the Ki in assay [1] is 0.245 µM. Also, the figures for the half-maximal inhibitory concentration (IC50) in assay [3] and in assay [4] were 26.9 to 170 µM and 135 µM, respectively.
In the case of `O=C(O)[C@H]1CNC[C@@H](CN/N=C/c2ccc(-c3ccc(Cl)cc3Cl)o2)C1` (racemic), the inhibitory constant (Ki) in assay [1] was 0.646 µM.
Still for that read-out and setting: under `O=C(O)[C@H]1CNC[C@@H](CN/N=C/c2ccc(-c3ccc(F)c(C(F)(F)F)c3)o2)C1` (racemic) stands 1.26 µM.
As to `O=C(O)[C@H]1CNC[C@@H](CN/N=C/c2ccc(-c3ccc(C(F)(F)F)cc3Cl)o2)C1` (racemic), the inhibition constant Ki in assay [1] is 0.447 µM. For the same molecule, the IC50 in assay [2] is 41.7 µM; in assay [3], 26.9 to 170 µM; in assay [4] it was 30.9 to 135 µM.
For the molecule `O=C(O)[C@H]1CNC[C@@H](CN/N=C/c2ccc(-c3cc(C(F)(F)F)ccc3Cl)o2)C1` (racemic), the Ki in assay [1] is 0.468 µM. Besides, the results for the IC50 in assay [2], in assay [3] and in assay [4] were 81.3 µM, 26.9 to 170 µM and 30.9 to 135 µM, respectively.
As for `O=C(O)[C@H]1CNC[C@@H](CN/N=C/c2ccc(-c3cccc(Cl)c3)o2)C1` (racemic), the Ki in assay [1] is 1.86 µM.
As for `O=C(O)[C@H]1CNC[C@@H](CN/N=C/c2ccc(-c3ccccc3Cl)o2)C1` (racemic), the Ki in assay [1] is 1.23 µM.
For `Cc1ccsc1C(=CCCN1CCC[C@@H](C(=O)O)C1)c1sccc1C` [TIAGABINE], in assay [1], the inhibition constant Ki was 0.0275 µM.

As a reminder, the Ki is the equilibrium dissociation constant of an inhibitor or competing ligand from its target. Usually IC50 stands for the concentration that gives 50% inhibition.
